Laboratory results reported in ChEMBL document CHEMBL1126740, “(S)- and (R)-8-(di-n-propylamino)-6,7,8,9-tetrahydro-3H-benz[e]indole-1-carbaldehyde: a new class of orally active 5-HT1A-receptor agonists” (J Med Chem, 1993).
Calls of active or inactive are those of the source. The rule behind the calls is not given here.

How the values were obtained:
[1] = Area under curve at 1 uM/dg administered intravenously; assay type: ADME; settings: iv
Summary of the method: (§1)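 Male Sprague-Dawley rats (300 g) carrying arterial catheters, used 24 h after surgery; animals dosed orally were starved 18 h beforehand. Blood was sampled at intervals up to 12 h after dosing. Drug levels were measured by HPLC with fluorescence detection (ex 285, em 365) or by GC/MS, calibrated against spiked blank blood. AUC was taken from concentration-time curves; n = 4–6.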

[2] = Area under curve at 20 uM/dg administered perorally; assay type: ADME; settings: po; summary of the method: as §1
[3] = Maximum concentration of the drug at 1 umol/dg administered intravenously; assay type: ADME, organism-based; set-up: route intravenous; settings: in vivo, iv
Summary of the method: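 Male Sprague-Dawley rats (300 g) with arterial catheters were dosed 24 h after surgery; orally dosed rats were starved 18 h beforehand. Blood was sampled at intervals up to 12 h and analysed by HPLC with fluorescence detection (ex 285, em 365) or by GC/MS. Cmax is in pmol/mL and tmax in min, mean ± SEM, n = 4–6.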

[4] = Maximum concentration of the drug at 20 umol/dg administered perorally; assay type: ADME, organism-based; set-up: route oral; settings: in vivo, po
Summary of the method: (§2)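 Male Sprague-Dawley rats (300 g) with arterial catheters, used 24 h after surgery; rats dosed orally were starved 18 h. Drug was given po or iv. Blood (100–250 μL) was sampled at intervals up to 12 h and assayed by HPLC-fluorescence (ex 285, em 365) or GC/MS against spiked blank-blood standard curves. Cmax and tmax were taken from concentration–time curves; n = 4–6.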

[5] = Bioavailability in rat; assay type: ADME, organism-based; settings: in vivo
Summary of the method: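 Blood was drawn at intervals up to 12 h and assayed by HPLC-fluorescence or GC/MS against spiked blank-blood standards. F is the ratio of oral to intravenous areas under the blood concentration-time curves; n = 4–6.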

[6] = Time taken to reach the maximum concentration of compound at 1 uM/dg administered intravenously; assay type: ADME, organism-based; settings: in vivo, iv; summary of the method: as §2
[7] = Half life of compound at 1 uM/dg administered intravenously; assay type: ADME, organism-based; settings: in vivo, iv; summary of the method: as §1
Rattus norvegicus [8] = species: Rattus norvegicus; assay: Compound was tested for 5-HT behavioral response in reserpine pretreated rats; +5HT syndrome; assay type: functional, organism-based
Summary of the method: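 Male Sprague-Dawley rats (200–300 g) were given reserpine 5 mg/kg sc 18 h before testing, then the test drug sc in the neck (n = 4). Motor activity was recorded by photocells for 30 min, with gross behaviour observed throughout. 5-HT syndrome: flat body posture, extended limbs, reciprocal forepaw treading. DA response: locomotion and stereotypies.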

Rattus norvegicus [9] = assay: In vivo evaluation for 5-HTP accumulation in the corpus striatum in male rats (po); assay type: functional
Summary of the method: (§3)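 Male Sprague-Dawley rats were pretreated with reserpine 5 mg/kg sc 18 h before dosing. DOPA and 5-HTP in limbic system, striatum and hemispheres were measured by HPLC with electrochemical detection. Dose-response curves used 4–6 dose levels (n = 4) for each region; ED50 was estimated graphically. Partial responses are given as the maximal % reduction at the highest dose tested.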

Rattus norvegicus [10] = assay: In vivo evaluation for 5-HTP accumulation in the corpus striatum in male rats.(sc); assay type: functional
Summary of the method: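 Male Sprague-Dawley rats (200–300 g), reserpine-pretreated (5 mg/kg sc, 18 h before). Test drug was given sc in 4–6 doses (n = 4 per dose), with separate curves per brain area. 5-HTP in corpus striatum was measured by HPLC with electrochemical detection. ED50 was read from the dose–response curve.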

Rattus norvegicus [11] = assay: In vivo evaluation for 5-HTP accumulation in the hemispheres in male rats (po); assay type: functional; summary of the method: as §3
Rattus norvegicus [12] = assay: In vivo evaluation for 5-HTP accumulation in the hemispheres in male rats (sc); assay type: functional; summary of the method: as §3
Rattus norvegicus [13] = assay: In vivo evaluation for 5-HTP accumulation in the limbic system in male rats (po); assay type: functional; summary of the method: as §3
Rattus norvegicus [14] = assay: In vivo evaluation for 5-HTP accumulation in the limbic system in male rats (sc); assay type: functional; summary of the method: as §3
Rattus norvegicus [15] = assay: In vivo evaluation for DOPA accumulation in the corpus striatum in male rats at highest test dose of 45 uM/Kg; inactive; assay type: functional, organism-based; summary of the method: as §3
Rattus norvegicus [16] = assay: In vivo evaluation for DOPA accumulation in the hemispheres in male rats at highest test dose of 45 uM/Kg; inactive; assay type: functional, organism-based; summary of the method: as §3
Rattus norvegicus [17] = assay: In vivo evaluation for DOPA accumulation in the limbic system in male rats at highest test dose of 45 uM/Kg; inactive; assay type: functional, organism-based; summary of the method: as §3
Rattus norvegicus [18] = assay: Maximal reduction in percent (Partial response) of DOPA accumulation rat corpus striatum at highest test dose of 61 uM/Kg (po); assay type: functional; summary of the method: as §3
Rattus norvegicus [19] = assay: Maximal reduction in percent (Partial response) of DOPA accumulation rat hemispheres at highest test dose of 61 uM/Kg (po); Inactive; assay type: functional, organism-based; summary of the method: as §3
Rattus norvegicus [20] = assay: Maximal reduction in percent (Partial response) of DOPA accumulation rat limbic system at highest test dose of 61 uM/Kg (po); assay type: functional
D(2) dopamine receptor = D(2) dopamine receptor (Rattus norvegicus, UniProt P61169); assay: Displacement of [3H]spiperone from dopamine receptor D2
Chain of D(2) dopamine receptor (P61169 whole entry): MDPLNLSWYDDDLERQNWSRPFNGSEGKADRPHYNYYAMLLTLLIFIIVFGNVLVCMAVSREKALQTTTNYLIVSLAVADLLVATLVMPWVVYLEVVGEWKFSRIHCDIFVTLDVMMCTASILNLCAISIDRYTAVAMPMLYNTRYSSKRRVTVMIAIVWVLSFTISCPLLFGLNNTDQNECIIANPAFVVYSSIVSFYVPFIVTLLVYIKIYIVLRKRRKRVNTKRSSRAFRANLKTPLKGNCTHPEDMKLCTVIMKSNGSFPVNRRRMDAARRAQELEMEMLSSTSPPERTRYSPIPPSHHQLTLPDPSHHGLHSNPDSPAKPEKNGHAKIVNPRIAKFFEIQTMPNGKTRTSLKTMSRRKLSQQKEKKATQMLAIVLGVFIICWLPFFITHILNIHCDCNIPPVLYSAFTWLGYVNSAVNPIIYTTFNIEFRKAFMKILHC
Summary of the method: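 Rat striatal membranes in 50 mM potassium phosphate buffer (3 mg original tissue) incubated with 0.5 nM [3H]spiperone for 10 min at 37 °C. Nonspecific binding was defined with 10 μM 6,7-ADTN. Ki was calculated by Cheng–Prusoff; triplicates, 3–7 experiments.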

SMILES: CCCN(CCC)C1CCc2cccc(O)c2C1 (racemic) [8-OH-DPAT]
- AUC [1]: 213 pM/h/g
- AUC [2]: 104 pM/h/g
- Cmax [3]: 344 pM ml-1
- Cmax [4]: 63 pM ml-1
- bioavailability [5]: 2.4%
- Tmax at 1 µM [6]: 3 min
- half-life [7]: 72 min
- Behavioral response (Rattus norvegicus [8]): Active
- ED50 (Rattus norvegicus [9]): 7.9 µmol/kg
- ED50 (Rattus norvegicus [10]): 0.052 µmol/kg
- ED50 (Rattus norvegicus [11]): 7.9 µmol/kg
- ED50 (Rattus norvegicus [12]): 0.063 µmol/kg
- ED50 (Rattus norvegicus [13]): 3 µmol/kg
- ED50 (Rattus norvegicus [14]): 0.052 µmol/kg
- ED50 (Rattus norvegicus [15]): inactive
- ED50 (Rattus norvegicus [16]): inactive
- ED50 (Rattus norvegicus [17]): inactive
- Reduction (Rattus norvegicus [18]): 43%
- Reduction (Rattus norvegicus [19]): inactive
- Reduction (Rattus norvegicus [20]): 35%
- Ki (D(2) dopamine receptor): 1360 nM
